# Measured values collected from several papers.
# Target: Calcium/calmodulin-dependent protein kinase type IV (CAMK4, Homo sapiens, UniProt Q16566)
# Sequence (Q16566 1-473, as in one of the studies): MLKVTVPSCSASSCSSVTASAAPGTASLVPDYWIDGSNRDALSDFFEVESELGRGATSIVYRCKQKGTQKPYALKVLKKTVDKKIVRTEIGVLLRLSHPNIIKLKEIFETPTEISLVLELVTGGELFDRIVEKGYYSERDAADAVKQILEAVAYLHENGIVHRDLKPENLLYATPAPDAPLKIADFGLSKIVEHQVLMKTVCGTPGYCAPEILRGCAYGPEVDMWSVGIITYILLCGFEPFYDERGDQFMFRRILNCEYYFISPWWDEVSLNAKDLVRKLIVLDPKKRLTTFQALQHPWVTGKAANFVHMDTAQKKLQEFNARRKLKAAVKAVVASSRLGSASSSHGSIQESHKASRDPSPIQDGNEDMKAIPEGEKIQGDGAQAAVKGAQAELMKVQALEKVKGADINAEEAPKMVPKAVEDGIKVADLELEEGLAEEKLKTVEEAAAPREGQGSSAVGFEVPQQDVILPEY
SMILES,observed,technique,concentration,remaining binding [%]
C=CC(=O)N1CCC(C(=O)NCC(=O)N2CCN(c3nc(-c4cnc(N)nc4C(F)F)nc(N4CCOCC4)n3)CC2)CC1,binding,competition with immobilised ligand,1 µM,86
O=C(NCCCN1CCOCC1)c1ccc(Nc2ncc(Cl)c(-c3ccc(Cl)s3)n2)cc1,binding,competition with immobilised ligand,1 µM,100
Nc1ncc2c(n1)-c1c([nH]c3ccc(C#CC4CC4)cc13)CCCC2,binding,competition with immobilised ligand,1 µM,100
Nc1c(C(=O)NCc2ccc(C(=O)NCCCC3CCCCC3)cc2)cnn1-c1ccccc1,cell-free assay,competition with immobilised ligand,0.1 µM,98
F[C@@H]1CCN(c2nccc(-c3cnn4ncccc34)n2)C1,binding,,1 µM,79
O=C(NCC1CCOCC1)c1n[nH]cc1NC(=O)c1c(F)cccc1F,binding,competition with immobilised ligand,1 µM,100
c1cnn2ncc(-c3ccnc(N4CCC45COC5)n3)c2c1,binding,,1 µM,100
CNC(=O)[C@@H]1CC[C@@H](n2c(-c3ccc4cnccc4c3)nc3ccc(C(=O)NCc4cccc(C(N)=O)c4)cc32)C1,binding,competition with immobilised ligand,1 µM,100
N[C@H]1CCN(c2nccc(-c3cnn4ncccc34)n2)C1,binding,,1 µM,100
Cc1c(NC(=O)c2cc(C(N)=O)nc3cc(F)ccc23)c(C(F)(F)F)nn1Cc1ccc(C(C)(C)C)cc1,cell-free assay,competition with immobilised ligand,1 µM,90
Cc1cnn2ncc(-c3ccnc(N(C)C)n3)c2c1,binding,,1 µM,86
C[C@@H](c1ccc(-n2cnc3c(N)ncnc32)cc1)N1CCc2nn(C)c(Cc3ccccc3)c2C1=O,binding,competition with immobilised ligand,0.1 µM,100
COc1cnc(Nc2cccc(S(N)(=O)=O)c2)nc1N1CCN(c2ccccc2)C(=O)C1,binding,competition with immobilised ligand,1 µM,100
CNC(=O)Nc1ccc2c(c1)[C@@]1(CC2)OC(=O)N(CC(=O)N(Cc2ccc(F)cc2)[C@@H](C)C(F)(F)F)C1=O,cell-free assay,competition with immobilised ligand,1 µM,85
C[C@H]1CCN(c2nccc(-c3cnn4ncccc34)n2)C1,binding,,1 µM,90
CNC(=O)Nc1ccc2c(c1)CC[C@@]21OC(=O)N(CC(=O)N(Cc2ccc(F)cc2)[C@@H](C)C(F)(F)F)C1=O,cell-free assay,competition with immobilised ligand,1 µM,75
CN(C)c1ncc(F)c(-c2cnn3ncccc23)n1,binding,,1 µM,100
CCOC(=O)c1cc2cc(-c3cc(C(=O)NCc4ccc(C(=O)O)cc4)nn3C)ccc2[nH]1,cell-free assay,competition with immobilised ligand,0.1 µM,95
O=C(NCCCN1CCOCC1)c1ccc(Nc2nccc(-c3cc4ccccc4s3)n2)cc1,binding,competition with immobilised ligand,1 µM,100
CN(C)c1nccc(-c2cnc3ncccn23)n1,binding,,1 µM,100
CC1=C(C#N)[C@@H](c2ccc3[nH]nc(C)c3c2)C(C#N)=C(c2ccc(Cl)cc2)N1,cell-free assay,competition with immobilised ligand,1 µM,31.8
O=C(c1ccc(Nc2ncc(Cl)c(-c3cc4ccccc4s3)n2)cc1)N1CCC(N2CCCC2)CC1,binding,competition with immobilised ligand,1 µM,100
